The test system of assay [1] is Jurkat. Kind of assay: Cytotoxicity against human Jurkat cells assessed as growth inhibition at 100 uM after 48 hrs by MTT assay. It counts as functional. The method, boiled down: (§1)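 Jurkat and Raji cells in RPMI 1640 with 10% fetal bovine serum, plated at 10⁴ cells/well. Compounds in DMSO diluted into medium, tested at 0.1–100. Exposure 48 h at 37 °C, 5% CO₂. Doxorubicin positive control; 0.6% DMSO negative control. MTT added for a further 4 h; formazan dissolved in 2-propanol/DMSO/HCl (30:20:2); A570. Inhibition percentage taken at the top concentration.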
On the technique in general: Tetrazolium assays rely on reduction of a dye to a coloured formazan, in cell work by metabolically active cells.

In assay [2] the test system is Raji. Kind of assay: Cytotoxicity against human Raji cells after 48 hrs by MTT assay. It counts as functional, cell-based. The method, boiled down:
(§2)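 Cells were grown in RPMI 1640 with 10% fetal bovine serum and plated at 10⁴ cells/well. Compounds were dissolved in DMSO, diluted in medium, and tested at 0.1, 1, 10, 25, 50, 75 and 100. Incubation was at 37 °C in 5% CO₂ for 48 h (Jurkat, Raji) or 72 h (MCF-7). Controls were doxorubicin (positive) and 0.6% DMSO (negative). MTT was added for a further 4 h, formazan was dissolved in 2-propanol/DMSO/HCl (30:20:2), and absorbance was read at 570 nm.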

Assay [3] relates to MCF7. Kind of assay: Cytotoxicity against human MCF7 cells assessed as growth inhibition at 100 uM after 72 hrs by MTT assay. It counts as functional. Conditions: MCF7, 72 h. In short, it runs like this:
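MCF-7 cells in RPMI 1640 with 10% fetal bovine serum, plated at 10⁴ cells/well. Compounds in DMSO diluted into medium at 0.1–100 and incubated 72 h at 37 °C, 5% CO₂. Doxorubicin served as positive control and 0.6% DMSO as negative control. MTT for 4 h; formazan dissolved in 2-propanol/DMSO/HCl (30:20:2); read at 570 nm. Inhibition percentage at the highest concentration.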

Assay [4] relates to Raji. Kind of assay: Cytotoxicity against human Raji cells assessed as growth inhibition at 100 uM after 48 hrs by MTT assay. The assay is classed as functional. In short, it runs like this: as §1
The test system of assay [5] is MCF7. Kind of assay: Cytotoxicity against human MCF7 cells after 72 hrs by MTT assay. The assay is classed as functional, cell-based. Conditions: MCF7, 72 h. In short, it runs like this:
as §2

In assay [6] the test system is Jurkat. Kind of assay: Cytotoxicity against human Jurkat cells after 48 hrs by MTT assay. It counts as functional, cell-based. The method, boiled down:
as §2

As a reminder, the inhibition is how much of the control response was suppressed. Usually IC50 stands for the point on the concentration scale where inhibition reaches its midpoint. Lower therefore signals greater potency in that assay. In the case of `CCOP(=O)(OCC)C(Nc1ccc(Cc2ccc(NC(c3ccc(O)c(OC)c3)P(=O)(OCC)OCC)cc2)cc1)c1ccc(O)c(OC)c1` (stereo not given), the inhibition at 100 µM came to 40.1% in assay [1], 29.1% in assay [3] and 56.2% in assay [4]. In assay [2], it took 58.6 µM to reach half-maximal inhibition (IC50).

With `CCOP(=O)(OCC)C(Nc1ccc(Cc2ccc(NC(c3cc(OC)c(OC)c(OC)c3)P(=O)(OCC)OCC)cc2)cc1)c1cc(OC)c(OC)c(OC)c1` (stereo not given), the results for the inhibition at 100 µM in assay [1], in assay [3] and in assay [4] were 20.1%, 3.5% and 0%, respectively.

Take `CCOP(=O)(OCC)C(Nc1ccc(Cc2ccc(NC(c3ccc([N+](=O)[O-])cc3)P(=O)(OCC)OCC)cc2)cc1)c1ccc([N+](=O)[O-])cc1` (stereo not given): the inhibition at 100 µM was determined as 10.7% in assay [1], 12.2% in assay [3] and 0% in assay [4].

In the case of `CCOP(=O)(OCC)C(Nc1ccc(C(=O)c2ccc(NC(c3ccccc3)P(=O)(OCC)OCC)cc2)cc1)c1ccccc1` (stereo not given), the inhibition at 100 µM worked out at 15.8% in assay [1], 10.2% in assay [3] and 0% in assay [4].

In the case of `CCOP(=O)(OCC)C(Nc1ccc(S(=O)(=O)c2ccc(NC(c3ccc(O)c(OC)c3)P(=O)(OCC)OCC)cc2)cc1)c1ccc(O)c(OC)c1` (stereo not given), the inhibition at 100 µM in assay [1] was determined as 15.6%; in assay [3], 16.6%; in assay [4], 0%.

As to `COc1cccc2c1C(=O)c1c(O)c3c(c(O)c1C2=O)C[C@@](O)(C(=O)CO)C[C@@H]3O[C@H]1C[C@H](N)[C@H](O)[C@H](C)O1` [DOXORUBICIN], the figures for the inhibition at 100 µM in assay [1], in assay [3] and in assay [4] were 82.3%, 65.5% and 66.7%, respectively.

For `CCOP(=O)(OCC)C(Nc1nc2[nH]cnc2c(=O)[nH]1)c1ccc(C(Nc2nc3[nH]cnc3c(=O)[nH]2)P(=O)(OCC)OCC)cc1` (stereo not given), the inhibition at 100 µM in assay [1] was 0%; in assay [3] it was 12.7%; in assay [4], 64.8%.

Take `CCOP(=O)(OCC)C(Nc1ccc(Oc2ccc(NC(c3ccccc3)P(=O)(OCC)OCC)cc2)cc1)c1ccccc1` (stereo not given): the inhibition at 100 µM in assay [1] turned out to be 6.84%; in assay [3], 0%; in assay [4], 0%.

In the case of `CCOP(=O)(OCC)C(Nc1ccccc1)c1ccc(C(Nc2ccccc2)P(=O)(OCC)OCC)cc1` (stereo not given), the inhibition at 100 µM stood at 36.8% in assay [1], 25.4% in assay [3] and 27.2% in assay [4].

Consider `CCOP(=O)(OCC)C(Nc1ccc(Cc2ccc(NC(c3ccc(N(C)C)cc3)P(=O)(OCC)OCC)cc2)cc1)c1ccc(N(C)C)cc1` (stereo not given), for which the results for the inhibition at 100 µM in assay [1], in assay [3] and in assay [4] were 17.8%, 12.7% and 0.78%, respectively.

Consider `CCOP(=O)(OCC)C(Nc1ccc(Cc2ccc(NC(c3ccccc3)P(=O)(OCC)OCC)cc2)cc1)c1ccccc1` (stereo not given), for which the inhibition at 100 µM amounted to 28% in assay [1], 13.9% in assay [3] and 6.41% in assay [4].

In the case of `CCOP(=O)(OCC)C(NCCc1c[nH]c2ccccc12)c1ccc(C(NCCc2c[nH]c3ccccc23)P(=O)(OCC)OCC)cc1` (stereo not given), the IC50 in assay [5] stood at 67.5 µM; in assay [2], 45.2 µM; in assay [6], 24.3 µM. The inhibition at 100 µM in assay [1] was 68.4%; in assay [3], 54.2%; in assay [4], 64.8%.

Source of the values: ChEMBL document CHEMBL1155977, “Design and one-pot synthesis of alpha-aminophosphonates and bis(alpha-aminophosphonates) by iron(III) chloride and cytotoxic activity” (Eur J Med Chem, 2009).
